From ChEMBL document CHEMBL4689842, “EUbOPEN Chemogenomics Library wave 1” (2021)
“And” between values parts separate entries of the source, which are not always exact repeats. Equal values may be shown once.

System: HEK-293T
Assay: Multiplex assay against HEK293T;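 on Population Tubulin-Different-Phenotype (%): share of the cells with healthy nuclei that show this phenotype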
Type: toxicity, cell-based
Settings: human
Procedure, shortened: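 Live cells were stained at seeding with Hoechst33342, BioTracker Green Microtubule Cytoskeleton Dye, MitoTracker Red and Annexin V Alexa Fluor 680, then imaged on a CQ1 microscope at 37°C and 5% CO2 after compound addition. CellPathfinder machine-learning gating split cells into Hoechst high-intensity objects or normal cells. Normal cells were split into healthy, pyknosed or fragmented nuclei, and pyknosed cells into mitotic or apoptotic. Tubulin, mitochondrial-mass and membrane-permeability phenotypes are per cents of healthy-nucleus cells.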

[1] = 12 h, 10 µM, compound concentration 10 uM, replicate 1
[2] = 12 h, 10 µM, compound concentration 10 uM, replicate 2
[3] = 24 h, 10 µM, compound concentration 10 uM, replicate 1
[4] = 24 h, 10 µM, compound concentration 10 uM, replicate 2
[5] = 48 h, 10 µM, compound concentration 10 uM, replicate 1
[6] = 48 h, 10 µM, compound concentration 10 uM, replicate 2
[7] = 12 h, 1 µM, compound concentration 1 uM, replicate 1
[8] = 12 h, 1 µM, compound concentration 1 uM, replicate 2
[9] = 24 h, 1 µM, compound concentration 1 uM, replicate 1
[10] = 24 h, 1 µM, compound concentration 1 uM, replicate 2
[11] = 48 h, 1 µM, compound concentration 1 uM, replicate 1
[12] = 48 h, 1 µM, compound concentration 1 uM, replicate 2

## C#Cc1cccc(Nc2ncnc3cc(OCCOC)c(OCCOC)cc23)c1 [ERLOTINIB]
[1]
  Population Apoptotic (%): 61% and 22% and 23%
  Population Fragmented Nuclei (%): 11% and 22% and 20%
  Population Healthy Nuclei (%): 23% and 55% and 63%
  Population Hoechst High Intensity Objects (%): 14% and 12%
  Population Membrane Permeable-Phenotype (%): 8% and 18% and 7%
  Population Mitotic Cells (%): 38% and 77% and 76%
  Population Normal (%): 85% and 87%
  Total Cell Count: 229 and 602 and 657
[2]
  Population Fragmented Nuclei (%): 12% and 6% and 7%
  Population Hoechst High Intensity Objects (%): 5% and 2%
  Population Mitotic Cells (%): 49% and 88% and 94%
  Population Normal (%): 94% and 97%
[3]
  Population Fragmented Nuclei (%): 10% and 13% and 15%
  Population Healthy Nuclei (%): 31% and 68% and 74%
  Population Hoechst High Intensity Objects (%): 16% and 12% and 8%
  Population Mitotic Cells (%): 29% and 68% and 78%
  Population Normal (%): 83% and 87% and 91%
  Total Cell Count: 250 and 573 and 727
[4]
  Population Healthy Nuclei (%): 38% and 82% and 70%
  Population Hoechst High Intensity Objects (%): 2% and 3%
  Population Normal (%): 97% and 96%
[5]
  Population Apoptotic (%): 64%
  Population Fragmented Nuclei (%): 20%
  Population Healthy Nuclei (%): 22%
  Population Hoechst High Intensity Objects (%): 20%
  Population Membrane Permeable-Phenotype (%): 2%
  Population Mitochondria Different-Phenotype (%): 88%
  Population Mitotic Cells (%): 35%
  Population Normal (%): 79%
  Population Pyknosed Nuclei (%): 57%
  Population Tubulin-Different-Phenotype (%): 91%
  Total Cell Count: 254
[6]
  Population Apoptotic (%): 45%
  Population Fragmented Nuclei (%): 4%
  Population Healthy Nuclei (%): 56%
  Population Hoechst High Intensity Objects (%): 5%
  Population Membrane Permeable-Phenotype (%): 5%
  Population Mitochondria Different-Phenotype (%): 81%
  Population Mitotic Cells (%): 54%
  Population Normal (%): 94%
  Population Pyknosed Nuclei (%): 38%
  Population Tubulin-Different-Phenotype (%): 97%
  Total Cell Count: 197

## C[C@]12CC[C@@H]3c4ccc(O)cc4CC[C@H]3[C@@H]1CC[C@@H]2O [ESTRADIOL]
[7]
  Population Apoptotic (%): 40%
  Population Fragmented Nuclei (%): 10%
  Population Healthy Nuclei (%): 45%
  Population Hoechst High Intensity Objects (%): 14%
  Population Membrane Permeable-Phenotype (%): 1%
  Population Mitochondria Different-Phenotype (%): 72%
  Population Mitotic Cells (%): 59%
  Population Normal (%): 85%
  Population Pyknosed Nuclei (%): 44%
  Population Tubulin-Different-Phenotype (%): 41%
[8]
  Population Apoptotic (%): 4%
  Population Fragmented Nuclei (%): 7%
  Population Healthy Nuclei (%): 42%
  Population Hoechst High Intensity Objects (%): 3%
  Population Membrane Permeable-Phenotype (%): 3%
  Population Mitochondria Different-Phenotype (%): 10%
  Population Mitotic Cells (%): 95%
  Population Normal (%): 96%
  Population Pyknosed Nuclei (%): 50%
  Population Tubulin-Different-Phenotype (%): 11%
[1]
  Population Apoptotic (%): 42%
  Population Fragmented Nuclei (%): 11%
  Population Hoechst High Intensity Objects (%): 15%
  Population Membrane Permeable-Phenotype (%): 0%
  Population Mitochondria Different-Phenotype (%): 76%
  Population Mitotic Cells (%): 57%
  Population Normal (%): 84%
  Population Pyknosed Nuclei (%): 52%
  Population Tubulin-Different-Phenotype (%): 29%
[2]
  Population Apoptotic (%): 10%
  Population Fragmented Nuclei (%): 5%
  Population Healthy Nuclei (%): 36%
  Population Hoechst High Intensity Objects (%): 5%
  Population Membrane Permeable-Phenotype (%): 1%
  Population Mitochondria Different-Phenotype (%): 11%
  Population Mitotic Cells (%): 89%
  Population Normal (%): 94%
  Population Pyknosed Nuclei (%): 58%
  Population Tubulin-Different-Phenotype (%): 9%
[9]
  Population Apoptotic (%): 37%
  Population Fragmented Nuclei (%): 12%
  Population Healthy Nuclei (%): 52%
  Population Hoechst High Intensity Objects (%): 16%
  Population Membrane Permeable-Phenotype (%): 1%
  Population Mitochondria Different-Phenotype (%): 45%
  Population Mitotic Cells (%): 62%
  Population Normal (%): 83%
  Population Pyknosed Nuclei (%): 34%
  Population Tubulin-Different-Phenotype (%): 34%
[10]
  Population Apoptotic (%): 6%
  Population Fragmented Nuclei (%): 3%
  Population Healthy Nuclei (%): 64%
  Population Hoechst High Intensity Objects (%): 3%
  Population Membrane Permeable-Phenotype (%): 10%
  Population Mitochondria Different-Phenotype (%): 6%
  Population Mitotic Cells (%): 93%
  Population Normal (%): 96%
  Population Pyknosed Nuclei (%): 31%
  Population Tubulin-Different-Phenotype (%): 21%
[3]
  Population Apoptotic (%): 39%
  Population Fragmented Nuclei (%): 11%
  Population Healthy Nuclei (%): 46%
  Population Hoechst High Intensity Objects (%): 16%
  Population Membrane Permeable-Phenotype (%): 1%
  Population Mitochondria Different-Phenotype (%): 53%
  Population Mitotic Cells (%): 60%
  Population Normal (%): 83%
  Population Pyknosed Nuclei (%): 41%
  Population Tubulin-Different-Phenotype (%): 39%
[4]
  Population Apoptotic (%): 7%
  Population Fragmented Nuclei (%): 5%
  Population Healthy Nuclei (%): 47%
  Population Hoechst High Intensity Objects (%): 5%
  Population Membrane Permeable-Phenotype (%): 8%
  Population Mitochondria Different-Phenotype (%): 12%
  Population Mitotic Cells (%): 92%
  Population Normal (%): 94%
  Population Pyknosed Nuclei (%): 47%
  Population Tubulin-Different-Phenotype (%): 12%
[11]
  Population Apoptotic (%): 42%
  Population Fragmented Nuclei (%): 15%
  Population Healthy Nuclei (%): 61%
  Population Hoechst High Intensity Objects (%): 13%
  Population Membrane Permeable-Phenotype (%): 3%
  Population Mitochondria Different-Phenotype (%): 20%
  Population Mitotic Cells (%): 57%
  Population Normal (%): 86%
  Population Pyknosed Nuclei (%): 23%
  Population Tubulin-Different-Phenotype (%): 25%
[12]
  Population Apoptotic (%): 3%
  Population Fragmented Nuclei (%): 5%
  Population Healthy Nuclei (%): 81%
  Population Hoechst High Intensity Objects (%): 3%
  Population Membrane Permeable-Phenotype (%): 8%
  Population Mitochondria Different-Phenotype (%): 3%
  Population Mitotic Cells (%): 96%
  Population Normal (%): 96%
  Population Pyknosed Nuclei (%): 13%
  Population Tubulin-Different-Phenotype (%): 13%
[5]
  Population Apoptotic (%): 29%
  Population Fragmented Nuclei (%): 16%
  Population Healthy Nuclei (%): 56%
  Population Hoechst High Intensity Objects (%): 11%
  Population Membrane Permeable-Phenotype (%): 1%
  Population Mitochondria Different-Phenotype (%): 30%
  Population Mitotic Cells (%): 70%
  Population Normal (%): 88%
  Population Tubulin-Different-Phenotype (%): 25%
[6]
  Population Apoptotic (%): 11%
  Population Fragmented Nuclei (%): 3%
  Population Healthy Nuclei (%): 69%
  Population Hoechst High Intensity Objects (%): 4%
  Population Membrane Permeable-Phenotype (%): 3%
  Population Mitochondria Different-Phenotype (%): 4%
  Population Mitotic Cells (%): 88%
  Population Normal (%): 95%
  Population Pyknosed Nuclei (%): 26%
  Population Tubulin-Different-Phenotype (%): 10%
